Our source for the MBIC50, MFC and MBC values is ChEMBL document CHEMBL4622873, “Chlorosphaerolactylates A-D: Natural Lactylates of Chlorinated Fatty Acids Isolated from the Cyanobacterium Sphaerospermopsis sp. LEGE 00249” (2020).

≈ marks a conversion by molar mass, not a printed value.

The test system of one experiment is Staphylococcus hominis. The experiment is described as follows: Antibiofilm activity against coagulase-negative Staphylococcus hominis FI31 incubated for 48 hrs by crystal violet staining-based method. Type of experiment: functional.
Settings: not given
In outline:
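Strain FI31 is a clinical isolate recovered from an infected prosthesis. Media and solutions were made in ultrapure deionized water and sterilized by autoclaving at 121 °C for 15 min.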
For the compound `C[C@H](OC(=O)CCCCC(Cl)CCCCCCCl)C(=O)O` (some centres not stated), the MBIC50 was 0.5 to 1.1 mM.

`CCCCCCC(Cl)CCCCC(=O)OC(C)C(=O)O` (configuration not stated) registered an MBIC50 of 0.5 to 1.1 mM.

In turn, `CC(OC(=O)CCCCC(Cl)CCCCCC(Cl)Cl)C(=O)O` (configuration not stated) yielded an MBIC50 of 0.5 to 1.1 mM.

The compound `CC(OC(=O)CCCCCCCCCCCCl)C(=O)O` (configuration not stated) displayed an MBIC50 of 0.5 to 1.1 mM.

The subject of the next experiment is Candida parapsilosis. As to the kind of experiment: Fungicidal activity against Candida parapsilosis SMI416 by CLSI-based broth microdilution method. It is filed as functional. The following applies: Lodderomyces parapsilosis. The essentials: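 C. parapsilosis SMI416, a clinical isolate from a bloodstream infection, revived on Mueller-Hinton agar at 37 °C from 25% (v/v) glycerol stocks held at -20 °C, then maintained at 4 °C. Media and solutions were made in ultrapure water and autoclaved at 121 °C for 15 min.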
For the compound `C[C@H](OC(=O)CCCCC(Cl)CCCCCCCl)C(=O)O` (some centres not stated), the MFC fell in the range of 2.7 to 6 mM (≈ 921 to 2050 µg/mL).

For the compound `CCCCCCC(Cl)CCCCC(=O)OC(C)C(=O)O` (configuration not stated), the MFC lay within 2.7 to 6 mM (≈ 828 to 1840 µg/mL).

Consider `CC(OC(=O)CCCCC(Cl)CCCCCC(Cl)Cl)C(=O)O` (configuration not stated), for which the MFC was 2.7 to 6 mM (≈ 1010 to 2250 µg/mL).

Consider `CC(OC(=O)CCCCCCCCCCCCl)C(=O)O` (configuration not stated), for which the MFC lay in the range of 2.7 to 6 mM (≈ 828 to 1840 µg/mL).

The test system of a further experiment is Staphylococcus aureus. As to the kind of experiment: Bactericidal activity against Staphylococcus aureus spa type t1333/S54F9 by CLSI-based broth microdilution method.
Settings: not given
Type of experiment: functional. The essentials:
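S. aureus clinical isolate S54F9, revived on Mueller-Hinton agar at 37 °C from 25% (v/v) glycerol stocks held at -20 °C, then kept at 4 °C. Broth microdilution susceptibility test in 96-well plates, after which the upper wells were subcultured onto solid MSA agar to read the bactericidal endpoint.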
On the technique in general: Broth dilution looks for growth in wells or tubes with falling amounts of substance.
Regarding `C[C@H](OC(=O)CCCCC(Cl)CCCCCCCl)C(=O)O` (some centres not stated), the MBC lay within 2.7 to 6 mM (≈ 921 to 2050 µg/mL).

For the compound `CCCCCCC(Cl)CCCCC(=O)OC(C)C(=O)O` (configuration not stated), the MBC fell in the range of 2.7 to 6 mM (≈ 828 to 1840 µg/mL).

For `CC(OC(=O)CCCCC(Cl)CCCCCC(Cl)Cl)C(=O)O` (configuration not stated), the MBC lay in the range of 2.7 to 6 mM (≈ 1010 to 2250 µg/mL).

The compound `CC(OC(=O)CCCCCCCCCCCCl)C(=O)O` (configuration not stated) showed an MBC of 2.7 to 6 mM (≈ 828 to 1840 µg/mL).

As a reminder, the MFC is the smallest concentration meeting the test's criterion for killing the fungus. Low readings indicate more potent killing, high ones less potent killing. In general, MBC refers to the smallest concentration meeting the test's criterion for killing. A higher MBC goes with less potent killing.
